Screens deposited in PubChem by several laboratories.
L929 necroptosis: L929 zVAD cell death inhibition | L929 zVAD necroptosis rescue, ATP luminescence, 24 h; with zVAD 60 µM | viability rescue, % at 10 µM | 220,000 tested, 0.38% active | AID 1377;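 active = activation, scaled between plate controls, above about 75%, limit read from the data; inactive = activation under that limit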;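 note: 0% = zVAD with DMSO and 100% = DMSO alone without zVAD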
Runt-CBFb FRET: blocks binding of human RUNX1 Runt domain to CBFb; AID 1496; Cerulean-Runt/Venus-CBFb FRET ratio 530/480, 1 h; inhibition, % at 20 µM; Q01196+Q13951; 220,000 tested, 0.46% active;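 active = inhibition over about 50% at 20 µM in the single-dose screen, limit read from the data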;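 note: 0% = DMSO wells and 100% = excess unlabeled CBFb competitor control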
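test system = Cerulean-tagged RUNX1 Runt domain (FRET donor) fusion protein | reagent = Venus-CBFb binding partner, 100 nM | incubation = protein complex preformed 1 h, compound exposure 1 h, room temperature, dark | detection = FRET fluorescence | read-out basis = loss of energy transfer signal | controls = 5 µM unlabeled CBFb as full-inhibition high control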
TNF necrop inh: blocks TNF-alpha induced death of Jurkat FADD-/- cells; Jurkat FADD-/- TNF necroptosis rescue, ATP luminescence, 24 h; 0 = TNF only, 100 = no-TNF cells; activation (protection from cell death), % at 10 µM; 220,000 tested, 0.068% active; AID 463075;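 active = activation, meaning protection from cell death, of at least 50% relative to plate controls; inactive = activation below 50%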;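 note: necroptosis triggered by 40 ng/mL TNF-alpha added together with compound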
Hck Nef HTS: human Hck-Nef kinase inhibition; P08631; Recombinant Hck-YEEI plus Nef, Z-Lyte FRET kinase assay; inhibition, % at 20 µM; 220,000 tested, 0.68% active;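 active = Hck-Nef kinase inhibition above about 50%, limit read from the data; inactive = inhibition below that limit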;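 note: 0% = DMSO with Hck plus Nef and 100% = Hck alone without Nef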
Target sequence (P08631 whole entry, looked up): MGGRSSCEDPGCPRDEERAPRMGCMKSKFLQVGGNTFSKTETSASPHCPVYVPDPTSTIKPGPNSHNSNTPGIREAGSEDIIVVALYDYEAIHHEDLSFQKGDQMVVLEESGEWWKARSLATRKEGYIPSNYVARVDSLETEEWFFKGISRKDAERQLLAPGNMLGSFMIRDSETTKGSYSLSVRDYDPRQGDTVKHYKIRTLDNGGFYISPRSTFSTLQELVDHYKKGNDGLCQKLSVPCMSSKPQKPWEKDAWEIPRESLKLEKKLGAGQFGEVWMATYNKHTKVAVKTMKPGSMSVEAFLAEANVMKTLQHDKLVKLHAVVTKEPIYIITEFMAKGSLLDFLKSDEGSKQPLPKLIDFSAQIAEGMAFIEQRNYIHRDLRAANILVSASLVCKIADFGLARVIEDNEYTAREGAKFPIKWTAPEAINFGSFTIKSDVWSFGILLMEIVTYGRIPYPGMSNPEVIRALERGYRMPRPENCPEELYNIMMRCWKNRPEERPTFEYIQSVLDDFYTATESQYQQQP
Runt-SMMHC FRET: blocks binding of human RUNX1 Runt domain to CBFb-SMMHC | Q01196+Q13951 | Cerulean-Runt/Venus-CBFb-SMMHC FRET ratio 530/480, 1 h | inhibition, % at 20 µM | 220,000 tested, 0.74% active | AID 1434;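 active = mean inhibition across duplicate retests at 20 µM reaching about 50%, limit read from the data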;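 note: 0% = DMSO wells and 100% = wells with excess untagged CBFb-SMMHC; inhibitors lower the FRET ratio by blocking Runt binding to CBFb-SMMHC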
RanGTP-Impb inh: disruptors of Ran-importin-beta complex formation – biochemical, FRET, CFP-Ran, YFP-importin-beta, homogeneous, primary screen; cell-free CFP-Ran/YFP-importin-beta FRET ratio; inhibition, % (test concentration not listed); 300,000 tested, 1.1% active;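 active = more than half of the replicate wells show a fall in the fluorescence ratio signal beyond about 16%, limit read from the data, passing the limit was not always enough; inconclusive = exactly half of the replicate wells pass the set limit; inactive = fewer than half of replicates pass the limit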;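 note: 0% = DMSO wells and 100% = Ran loaded with GDP instead of GTP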
* = called active by the depositor. Shown are actives, neighbours in structure and some others; about 2.1% of the full set was active somewhere.

How did N=c1c(C(=O)NCc2ccco2)cc2c(=O)n3ccccc3nc2n1Cc1ccccc1 do in these assays?
L929 necroptosis: -1; Runt-CBFb FRET: 19; TNF necrop inh: -6; Hck Nef HTS: 8; Runt-SMMHC FRET: 58*; RanGTP-Impb inh: 117*

How did Cc1ccc(C(=O)N2CCCC(C(=O)c3ccc(Oc4ccccc4)cc3)C2)cn1 (stereo unspecified) do in these assays?
L929 necroptosis: 0; Runt-CBFb FRET: -6; TNF necrop inh: -2; Hck Nef HTS: 4; Runt-SMMHC FRET: 0; RanGTP-Impb inh: 0

How did N#Cc1ccc(C(=O)NNC(=O)c2ccncc2)cc1 do in these assays?
RanGTP-Impb inh: -3

What do the screens show for `CC1CCCCC1NC(=O)CN1C(=O)c2cccc(N)c2C1=O` (stereo unspecified)?
L929 necroptosis: 0; Runt-CBFb FRET: 21; TNF necrop inh: 0; Hck Nef HTS: 7; Runt-SMMHC FRET: 86*; RanGTP-Impb inh: -4

What do the screens show for `Cc1ccc(Oc2nc3c(C)cccn3c(=O)c2/C=C(\C#N)C(N)=O)cc1`?
L929 necroptosis: 0; Runt-CBFb FRET: 46; TNF necrop inh: -6; Hck Nef HTS: 10; Runt-SMMHC FRET: 64*; RanGTP-Impb inh: 12

Results for COC(=O)c1ccc(C)c(NS(=O)(=O)c2ccc(NC(C)=O)cc2)c1 ?
L929 necroptosis: 2; Runt-CBFb FRET: 1; TNF necrop inh: -1; Hck Nef HTS: 0; Runt-SMMHC FRET: 3; RanGTP-Impb inh: -2

Results for Cc1cccn2c(=O)c3cc(C#N)c(=NC(=O)c4ccncc4)n(CCCOC(C)C)c3nc12 ?
L929 necroptosis: 0; Runt-CBFb FRET: 97*; TNF necrop inh: -8; Hck Nef HTS: 32; Runt-SMMHC FRET: 38; RanGTP-Impb inh: 140*

Results for O=c1cc(-c2ccccc2)c2cc(Cl)c(O)c(CN3CCOCC3)c2o1 ?
L929 necroptosis: 0; Runt-CBFb FRET: -19; TNF necrop inh: 1; Hck Nef HTS: -24; Runt-SMMHC FRET: 81; RanGTP-Impb inh: 4

How did CCOC(=O)c1c2ccc(OCC(=O)N/N=C/c3ccc(C)cc3)cc2n2ccccc12 do in these assays?
L929 necroptosis: 0; Runt-CBFb FRET: -4; TNF necrop inh: -3; Hck Nef HTS: 27; Runt-SMMHC FRET: 78; RanGTP-Impb inh: 29*

How did CC1CCc2nc3ccc(S(=O)(=O)N4CCC(C(=O)NCc5ccccc5Cl)CC4)cc3c(C(=O)O)c2C1 (stereo unspecified) do in these assays?
RanGTP-Impb inh: 22*

How did COCCCn1c(SC(C)C(=O)NC2CC2)nc2ccccc2c1=O (stereo unspecified) do in these assays?
RanGTP-Impb inh: 4

What do the screens show for `COc1ccc(-c2cc(Cl)cc3c(=O)c4ccccc4n(C)c23)cc1F`?
RanGTP-Impb inh: 112*

How did COC(=O)C1=CN(Cc2ccc(OC)c(OC)c2)C=C(C(=O)OC)C1c1cccc(OC)c1OC do in these assays?
RanGTP-Impb inh: 73*

What do the screens show for `CCc1nnc(N/N=C/c2cccs2)n1N`?
L929 necroptosis: 1; Runt-CBFb FRET: 2; TNF necrop inh: 0; Hck Nef HTS: 0; Runt-SMMHC FRET: 2; RanGTP-Impb inh: 2

Results for CCCN1CCN(CCCNC(=O)c2cc3c(=O)n(C)c4ccccc4c3n2C)CC1 ?
L929 necroptosis: 53; Runt-CBFb FRET: 2; TNF necrop inh: 2; Hck Nef HTS: 1; Runt-SMMHC FRET: 1; RanGTP-Impb inh: 5

Results for CCN(CC)c1ccc2cc(-c3nnc(-c4ccncc4)o3)c(=O)oc2c1 ?
L929 necroptosis: 0; Runt-CBFb FRET: 18; TNF necrop inh: 0; Hck Nef HTS: -13; Runt-SMMHC FRET: 63*

How did CC(C)N1CCc2c(sc(NC(=O)C3CCCCC3)c2C(N)=O)C1 do in these assays?
RanGTP-Impb inh: 134*

How did Nc1cccc2c1C(=O)N(C(=O)c1ccc(S(=O)(=O)N3CCCCCC3)cc1)C2=O do in these assays?
L929 necroptosis: 0; Runt-CBFb FRET: 12; TNF necrop inh: -1; Hck Nef HTS: 1; Runt-SMMHC FRET: 58*; RanGTP-Impb inh: 11

Results for O=Cc1cn(-c2ccccc2)nc1-c1cc2cc(O)ccc2oc1=O ?
L929 necroptosis: -1; Runt-CBFb FRET: 94*; TNF necrop inh: -3; Hck Nef HTS: 52*; Runt-SMMHC FRET: 57*; RanGTP-Impb inh: 40*

What do the screens show for `Cc1ccc(-n2cc(CNCC3CC(=O)N(C4CC4)C3)c(-c3cccc(C)c3)n2)cc1` (stereo unspecified)?
L929 necroptosis: 2; Runt-CBFb FRET: 0; TNF necrop inh: 0; Hck Nef HTS: 1; Runt-SMMHC FRET: -9; RanGTP-Impb inh: inconclusive

What do the screens show for `COc1cnc(-c2cccc(C(F)(F)F)c2)[nH]c1=O`?
L929 necroptosis: 0; Runt-CBFb FRET: 1; TNF necrop inh: 1; Hck Nef HTS: 10; Runt-SMMHC FRET: -2; RanGTP-Impb inh: -2
